From PubChem
core dimer inh = blocks dimerization of HCV core protein; actives 0.33% (n = 300,000); inhibition, % at 5 µM; TR-FRET GST/Flag-core106 dimerization, 1536-well;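 active = inhibition above the mean of all tested compounds plus 3 SD, set per screening campaign, cut at about 45% in these data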
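Assay system: Tagged HCV core106 pair (GST and Flag) | Buffer or medium: KF-containing HEPES buffer, pH 7.45, DTT, CHAPS, BSA | Also added: Eu donor and XL665 acceptor anti-tag antibodies | Dosing: One concentration, 5 µM, in 0.5% DMSO | Timing: 4 h at 22.5 °C | Technique: TR-FRET 671 and 617 nm emission | Repeats: Singlicate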
ZTA counter = ZTA (EBV) inhibition in EBNA-1 counter-screen; ZTA-DNA binding, fluorescence polarization; inhibition, % at 11 µM; actives 0.15% (n = 320,000); in the data active = inhibition above about 33%
Target sequence (P03206 whole entry, looked up): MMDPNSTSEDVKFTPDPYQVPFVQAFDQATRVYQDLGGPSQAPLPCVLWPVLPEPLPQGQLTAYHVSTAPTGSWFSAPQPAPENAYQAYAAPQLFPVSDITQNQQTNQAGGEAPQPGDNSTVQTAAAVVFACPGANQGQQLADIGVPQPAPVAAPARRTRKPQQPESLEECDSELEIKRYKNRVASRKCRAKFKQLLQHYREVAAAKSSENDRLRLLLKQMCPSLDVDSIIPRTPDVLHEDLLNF
UBC9 SUMO inh = inhibitors of human SUMOylation (UBC9) | HTRF SUMOylation assay, SAE1/SAE2 + UBC9, in vitro | inhibition, % at 35 µM | actives 0.36% (n = 290,000) | AID 2006; in the data active = inhibition above about 50%, passing the limit was not always enough
Target sequence (P63279 whole entry, looked up): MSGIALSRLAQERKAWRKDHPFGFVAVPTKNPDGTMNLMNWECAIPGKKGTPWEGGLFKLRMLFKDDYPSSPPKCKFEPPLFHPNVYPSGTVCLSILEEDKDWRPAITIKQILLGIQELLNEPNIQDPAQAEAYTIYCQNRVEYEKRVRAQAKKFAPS
NS3 helicase inh = HCV NS3 helicase inhibition; inhibition, % at 10.9 µM; AID 1800; actives 0.56% (n = 290,000); NS3 helicase DNA unwinding, Cy5 molecular beacon fluorescence;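 active = inhibition above the mean of all tested compounds plus 3 SD, set per campaign, cut at about 35% in these data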;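 note: 0% = DMSO wells and 100% = thioflavine S control wells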
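Assay system: hepatitis C virus NS3 helicase domain fragment enzyme. Also added: annealed dual-labelled DNA beacon duplex, ATP-started. Timing: 1 h reaction at 25 °C, ATP-initiated. Technique: Cy5 fluorescence at 0 and 60 min, beacon hairpin quenching. Evaluation: % inhibition of unwinding. Replication: one well per compound.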
EBNA-1 inh = blocks EBNA-1 binding to DNA; EBNA-1 DNA binding, fluorescence polarization; AID 1950; inhibition, % at 14.8 µM; actives 0.34% (n = 300,000); in the data active = inhibition above about 28%
Active calls of the source: *; x = no result given. The list is not random: actives were taken first. Their share in the collection is about 1.4%.

SMILES	core dimer inh	ZTA counter	UBC9 SUMO inh	NS3 helicase inh	EBNA-1 inh
Cc1ccc2nc(/C(C#N)=C\c3ccc(Oc4ccc([N+](=O)[O-])cn4)cc3)[nH]c2c1	25	-4	22	-1	-4
O=[N+]([O-])c1ccc(N2CCN(S(=O)(=O)c3ccccc3)CC2)cc1NCC1CCCO1 (stereo not drawn)	7	-20	-11	13	-3
O=C(COC(=O)c1cc([N+](=O)[O-])ccc1N1CCOCC1)Nc1ccc(Cl)cn1	5	7	-3	9	6
COc1cc(NC(=O)c2ccccc2)c(OC)cc1NC(=O)Cc1ccc(F)cc1	14	14	14	1	-6
O=C(NNC(=O)c1csc(N2CCOCC2)n1)c1cccnc1	-3	-3	x	x	-5
O=c1oc2ccc(Cl)cc2nc1/C=C(\O)c1ccco1	-1	-2	17	11	5
Cc1ccc(NC(=O)C(C)N2CCN(C)CC2)cc1S(=O)(=O)N1CCOCC1 (stereo not drawn)	x	8	x	x	x
O=C(NNC(=O)C1CCC1)c1cccc(Cl)c1	x	1	x	x	x
CC(=O)Nc1ccc(S(=O)(=O)Oc2cccc(/C=C3\SC(N)=NC3=O)c2)cc1	5	9	50*	-25	-2
CCCn1c(N)c(N(CCOC)C(=O)c2ccc([N+](=O)[O-])cc2Cl)c(=O)[nH]c1=O	-18	-6	19	-7	15
Cc1sccc1C1C(C#N)=C(N)SC(N)=C1C#N	60*	3	4	16	9
CCc1cccc(OCC(=O)Nc2ccc(S(=O)(=O)Nc3ccccn3)cc2)c1	5	5	20	8	-3
CCCC(=O)Nc1ccc2oc(-c3cncc(Br)c3)nc2c1	1	-22	52*	3	-12
CCc1nnc(NC(=O)CSc2nc3c(cc2C#N)CCC3)s1	-17	-1	18	4	4
O=C(CC1CCCC1)Nc1ccc2c(c1)CCC2	-2	-3	12	39*	14
O=C(Cc1cccc2ccccc12)N/N=C/c1ccc(OC(=O)/C=C/c2ccco2)cc1	65*	-6	-4	15	6
O=C(Nc1ccccc1O)c1cc(S(=O)(=O)N2CCOCC2)c(Cl)cc1Cl	5	10	60*	14	1
Cc1cccc(NC(=O)c2ccc(Cl)c(S(=O)(=O)N3CCCCC3)c2)n1	2	0	x	x	10
Cc1ccc(NC(=O)CN(C)C(=O)c2cc(-c3ccco3)nc3ccccc23)cc1	65*	-18	x	x	2
Cc1nc2ccc(NC(=O)N3CCCCC3)cc2nc1C	-2	13	19	-9	-5
CCc1nnc(NC(=O)c2ccc(Cl)c(S(=O)(=O)N3CCc4ccccc43)c2)s1	51*	-8	29	-1	-10
O=C1CSC(c2ccc([N+](=O)[O-])cc2)N1c1ccccc1 (stereo not drawn)	2	3	-4	-4	-9
Cc1ccc2oc(-c3cccc(NC(=S)NC(=O)/C=C/c4ccco4)c3)nc2c1	57*	16	16	11	18
Cc1ccc(Cc2c(C)nc3nc(SCC(=O)NCCCN4CCCCCC4)nn3c2C)cc1	94*	-14	8	-26	-9
NC(=O)CC(NC(=O)c1ccc(Cl)cc1)C(=O)NCCc1ccc(S(N)(=O)=O)cc1 (stereo not drawn)	10	-7	16	-5	9
SMILES	core dimer inh	ZTA counter	UBC9 SUMO inh	NS3 helicase inh	EBNA-1 inh
COc1cccc(NC(=O)CN(C)C(=O)CCc2nc3sc4c(c3c(=O)[nH]2)CCCC4)c1	49*	-10	7	9	-8
COc1ccc(CC2S/C(=N/N=C/c3ccccc3O)NC2=O)cc1 (stereo not drawn)	8	-1	58*	-3	4
CCN1C(=O)C2(C(C#N)=C(N)Oc3c2c(C)nn3-c2ccccc2)c2ccccc21 (stereo not drawn)	-1	3	23	15	-14
O=C(COC(=O)c1cccs1)NCc1ccco1	6	3	0	x	-2
Nc1ccc2nc(-c3ccccc3)sc2c1	-6	6	57*	-11	-4
O=S(=O)(Nc1cc(F)ccc1F)c1cccc2nonc12	-2	9	6	-12	9
O=C(CSc1ccc(-c2ccco2)nn1)c1ccccc1	48*	0	20	29	1
CN(CC(=O)Nc1c(Cl)cccc1Cl)C(=O)C1=COCCO1	0	5	x	x	2
CCOc1cc2c(C#N)c(N3CCNCC3)nc(N)c2c(N)n1	-11	9	87*	-2	0
O=C1CC(/C=C/c2ccccn2)=Nc2ccccc2N1	0	-6	10	2	-3
